Test results: ChEMBL document CHEMBL1128719, “The synthesis, structure-activity, and structure-side effect relationships of a series of 8-alkoxy- and 5-amino-8-alkoxyquinolone antibacterial agents” (J Med Chem, 1995)
Converted amounts (≈) assume the structure as drawn.

Tests used:
Cutibacterium acnes = experiment: In vitro antibacterial activity was tested for Propion acnes PA5-1; assay type: functional
Summary of the method: (§1)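 Microtitration (microdilution) MIC determination in μg/mL against a panel of Gram-positive, Gram-negative and anaerobic organisms. Values come from duplicate or triplicate experiments and are stated accurate to ±50%.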

Mus musculus [1] = organism: Mus musculus; experiment: Phototoxic skin reaction in depilated female CD-1 mice.; assay type: functional
Summary of the method: (§2)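 Female CD-1 mice, depilated, given a single oral or subcutaneous dose. UVA (320–400 nm) exposure for 3 h, starting 1 h post-dose. Initial doses were 30, 100 and 300 mg/kg. PTD50 (dose giving phototoxic skin reaction in 50% of mice) derived by probit method. First day of positive reaction and no-effect dose taken from raw data.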

Clostridioides difficile = experiment: In vitro antibacterial activity was tested for Clostridium diff CD1-1; assay type: functional
Mus musculus [2] = organism: Mus musculus; experiment: (§3) Phototoxic skin reaction in depilated female CD-1 mice; assay type: toxicity, organism-based; details: in vivo; summary of the method: as §2
[3] = tested on: Peptoniphilus asaccharolyticus; experiment: In vitro antibacterial activity was tested for Pepto asac PA 3-1; assay type: functional; summary of the method: as §1
Clostridium perfringens = experiment: In vitro antibacterial activity against Clostridium perfringens CP 3-1; assay type: functional
Bacteroides fragilis = experiment: In vitro antibacterial activity against Bacteroides fragilis BFA; assay type: functional; summary of the method: as §1
V79 = experiment: Clonogenic cytotoxicity against Chinese hamster V-79 cells; assay type: functional, cell-based; details: Cricetulus griseus
Enterobacter cloacae = experiment: In vitro antibacterial activity was tested for Enterobacter cloacae HA2646; assay type: functional
Streptococcus pneumoniae = experiment: In vitro antibacterial activity was tested for Streptococcus pneumoniae SV-1; assay type: functional; summary of the method: as §1
Escherichia coli [4] = experiment: In vitro antibacterial activity was tested for Escherichia coli Vogel; assay type: functional; summary of the method: as §1
Streptococcus pyogenes = experiment: In vitro antibacterial activity was tested for Streptococcus pyogenes C203; assay type: functional; summary of the method: as §1
Klebsiella pneumoniae = experiment: In vitro antibacterial activity was tested for Klebsiella pneumoniae MGH-2; assay type: functional; summary of the method: as §1
Providencia rettgeri = experiment: In vitro antibacterial activity was tested for Providencia rettgeri H1771; assay type: functional; summary of the method: as §1
Escherichia coli [5] = experiment: In vitro antibacterial activity was tested for Escherichia coli H560; assay type: functional; summary of the method: as §1
Enterococcus faecalis = experiment: In vitro antibacterial activity was tested for Streptococcus faecalis MGH-2; assay type: functional; summary of the method: as §1
Staphylococcus aureus [6] = experiment: In vitro antibacterial activity was tested for Staphylococcus aureus UC-76; assay type: functional; summary of the method: as §1
Staphylococcus aureus [7] = experiment: In vitro antibacterial activity was tested for Staphylococcus aureus H228; assay type: functional; summary of the method: as §1
Pseudomonas aeruginosa = experiment: In vitro antibacterial activity was tested for Pseudomonas aeruginosa UI-18; assay type: functional; summary of the method: as §1
Mus musculus [8] = organism: Mus musculus; experiment: as §3; assay type: functional; summary of the method: as §2

SMILES | MIC (Cutibacterium acnes) | No effect dose (Mus musculus [1]) | MIC (Clostridioides difficile) | PTD50 (Mus musculus [2]) | MIC [3] | MIC (Clostridium perfringens) | MIC (Bacteroides fragilis) | IC50 (V79) | MIC (Enterobacter cloacae) | MIC (Streptococcus pneumoniae) | MIC (Escherichia coli [4]) | MIC (Streptococcus pyogenes) | MIC (Klebsiella pneumoniae) | MIC (Providencia rettgeri) | MIC (Escherichia coli [5]) | MIC (Enterococcus faecalis) | MIC (Staphylococcus aureus [6]) | MIC (Staphylococcus aureus [7]) | MIC (Pseudomonas aeruginosa) | No effect dose (Mus musculus [8])
NC1CCCN(c2c(F)cc3c(=O)c(C(=O)O)cn(C4CC4)c3c2F)C1 (stereo unspecified) | 0.4 µg/mL (≈ 1.1 µM) | 30 mg | 1.6 µg/mL (≈ 4.4 µM) | 55 mg | 1.6 µg/mL (≈ 4.4 µM) | 0.2 µg/mL (≈ 0.55 µM) | 1.6 µg/mL (≈ 4.4 µM) |  |  |  |  |  |  |  |  |  |  |  |  | 
CC1(CN)CCN(c2c(F)cc3c(=O)c(C(=O)O)cn(C4CC4)c3c2Cl)C1 (stereo unspecified) | 0.2 µg/mL (≈ 0.508 µM) | <30 mg | 0.2 µg/mL (≈ 0.508 µM) | < 30 mg | 0.2 µg/mL (≈ 0.508 µM) | 0.05 µg/mL (≈ 0.127 µM) | 0.05 µg/mL (≈ 0.127 µM) | 8.6 µg/mL (≈ 21.8 µM) |  |  |  |  |  |  |  |  |  |  |  | 
COc1c(N2CCC(N)CC2)c(F)c(N)c2c(=O)c(C(=O)O)cn(C3CC3)c12 | 3.1 µg/mL (≈ 7.94 µM) |  | 3.1 µg/mL (≈ 7.94 µM) |  | 1.6 µg/mL (≈ 4.1 µM) | 0.8 µg/mL (≈ 2.05 µM) | 3.1 µg/mL (≈ 7.94 µM) | 60 µg/mL (≈ 154 µM) | 0.1 µg/mL (≈ 0.256 µM) | 0.013 µg/mL (≈ 0.0333 µM) | 0.1 µg/mL (≈ 0.256 µM) | 0.025 µg/mL (≈ 0.064 µM) | 0.2 µg/mL (≈ 0.512 µM) | 0.4 µg/mL (≈ 1.02 µM) | 0.05 µg/mL (≈ 0.128 µM) | 0.05 µg/mL (≈ 0.128 µM) | 0.013 µg/mL (≈ 0.0333 µM) | 0.05 µg/mL (≈ 0.128 µM) | 1.6 µg/mL (≈ 4.1 µM) | 
COc1c(N2CCCC(N)C2)c(F)c(N)c2c(=O)c(C(=O)O)cn(C3CC3)c12 (stereo unspecified) | 0.4 µg/mL (≈ 1.02 µM) | 100 mg | 1.6 µg/mL (≈ 4.1 µM) | > 100 mg | 0.8 µg/mL (≈ 2.05 µM) | 0.2 µg/mL (≈ 0.512 µM) | 1.6 µg/mL (≈ 4.1 µM) | 290 µg/mL (≈ 743 µM) | 0.1 µg/mL (≈ 0.256 µM) | 0.006 µg/mL (≈ 0.0154 µM) | 0.1 µg/mL (≈ 0.256 µM) | 0.013 µg/mL (≈ 0.0333 µM) | 0.2 µg/mL (≈ 0.512 µM) | 0.4 µg/mL (≈ 1.02 µM) | 0.05 µg/mL (≈ 0.128 µM) | 0.05 µg/mL (≈ 0.128 µM) | 0.006 µg/mL (≈ 0.0154 µM) | 0.025 µg/mL (≈ 0.064 µM) | 1.6 µg/mL (≈ 4.1 µM) | 
NC1CCN(c2cc3c(cc2F)c(=O)c(C(=O)O)cn3C2CC2)C1 (stereo unspecified) | 1.6 µg/mL (≈ 4.83 µM) |  | 12.5 µg/mL (≈ 37.7 µM) | > 300 mg | 1.6 µg/mL (≈ 4.83 µM) | 0.1 µg/mL (≈ 0.302 µM) | 1.6 µg/mL (≈ 4.83 µM) |  | 0.025 µg/mL (≈ 0.0754 µM) | 0.1 µg/mL (≈ 0.302 µM) | 0.025 µg/mL (≈ 0.0754 µM) | 0.006 µg/mL (≈ 0.0181 µM) | 0.1 µg/mL (≈ 0.302 µM) | 0.1 µg/mL (≈ 0.302 µM) | 0.05 µg/mL (≈ 0.151 µM) | 0.05 µg/mL (≈ 0.151 µM) | 0.1 µg/mL (≈ 0.302 µM) | 0.025 µg/mL (≈ 0.0754 µM) | 0.1 µg/mL (≈ 0.302 µM) | 300 mg
Nc1c(F)c(N2CCC(N)C2)c(F)c2c1c(=O)c(C(=O)O)cn2C1CC1 (stereo unspecified) |  |  |  | 52 mg |  |  |  |  | 0.006 µg/mL (≈ 0.0165 µM) | 0.006 µg/mL (≈ 0.0165 µM) | 0.006 µg/mL (≈ 0.0165 µM) | 0.025 µg/mL (≈ 0.0686 µM) | 0.006 µg/mL (≈ 0.0165 µM) | 0.025 µg/mL (≈ 0.0686 µM) | 0.003 µg/mL (≈ 0.00823 µM) | 0.025 µg/mL (≈ 0.0686 µM) | 0.006 µg/mL (≈ 0.0165 µM) | 0.013 µg/mL (≈ 0.0357 µM) | 0.05 µg/mL (≈ 0.137 µM) | 30 mg
CCOc1c(N2CCCC(CN)C2)c(F)cc2c(=O)c(C(=O)O)cn(C3CC3)c12 (stereo unspecified) | 3.1 µg/mL (≈ 7.68 µM) |  | 3.1 µg/mL (≈ 7.68 µM) |  | 0.4 µg/mL (≈ 0.991 µM) | 0.4 µg/mL (≈ 0.991 µM) | 3.1 µg/mL (≈ 7.68 µM) | 63 µg/mL (≈ 156 µM) | 0.4 µg/mL (≈ 0.991 µM) | 0.025 µg/mL (≈ 0.062 µM) | 0.2 µg/mL (≈ 0.496 µM) | 0.025 µg/mL (≈ 0.062 µM) | 0.8 µg/mL (≈ 1.98 µM) | > 3.1 µg/mL | 0.1 µg/mL (≈ 0.248 µM) | 0.05 µg/mL (≈ 0.124 µM) | 0.013 µg/mL (≈ 0.0322 µM) | 0.05 µg/mL (≈ 0.124 µM) | > 3.1 µg/mL | 
COc1c(N2CC(C)NC(C)C2)c(F)c(N)c2c(=O)c(C(=O)O)cn(C3CC3)c12 (stereo unspecified) | 1.6 µg/mL (≈ 3.96 µM) | 100 mg | 3.1 µg/mL (≈ 7.66 µM) | > 100 mg | 0.8 µg/mL (≈ 1.98 µM) | 0.4 µg/mL (≈ 0.989 µM) | 1.6 µg/mL (≈ 3.96 µM) |  | 0.2 µg/mL (≈ 0.495 µM) | 0.05 µg/mL (≈ 0.124 µM) | 0.2 µg/mL (≈ 0.495 µM) | 0.1 µg/mL (≈ 0.247 µM) | 0.4 µg/mL (≈ 0.989 µM) | 0.8 µg/mL (≈ 1.98 µM) | 0.1 µg/mL (≈ 0.247 µM) | 0.2 µg/mL (≈ 0.495 µM) | 0.025 µg/mL (≈ 0.0618 µM) | 0.1 µg/mL (≈ 0.247 µM) | 3.1 µg/mL (≈ 7.66 µM) | 
CCOc1c(N2CCC(C)(CN)C2)c(F)cc2c(=O)c(C(=O)O)cn(C3CC3)c12 (stereo unspecified) | 3.1 µg/mL (≈ 7.68 µM) | 100 mg | 3.1 µg/mL (≈ 7.68 µM) | > 100 mg | 0.8 µg/mL (≈ 1.98 µM) | 0.8 µg/mL (≈ 1.98 µM) | 1.6 µg/mL (≈ 3.97 µM) | 140 µg/mL (≈ 347 µM) | 0.2 µg/mL (≈ 0.496 µM) | 0.1 µg/mL (≈ 0.248 µM) | 0.2 µg/mL (≈ 0.496 µM) | 0.1 µg/mL (≈ 0.248 µM) | 0.4 µg/mL (≈ 0.991 µM) | 0.8 µg/mL (≈ 1.98 µM) | 0.2 µg/mL (≈ 0.496 µM) | 0.1 µg/mL (≈ 0.248 µM) | 0.013 µg/mL (≈ 0.0322 µM) | 0.05 µg/mL (≈ 0.124 µM) | 1.6 µg/mL (≈ 3.97 µM) | 
CC1(CN)CCN(c2nc3c(cc2F)c(=O)c(C(=O)O)cn3C2CC2)C1 (stereo unspecified) | 1.6 µg/mL (≈ 4.44 µM) | 300 mg | 25 µg/mL (≈ 69.4 µM) | > 300 mg | 1.6 µg/mL (≈ 4.44 µM) | 0.2 µg/mL (≈ 0.555 µM) | 6.3 µg/mL (≈ 17.5 µM) |  |  |  |  |  |  |  |  |  |  |  |  | 
COc1c(N2CCC(C)(CN)C2)c(F)cc2c(=O)c(C(=O)O)cn(C3CC3)c12 (stereo unspecified) | 0.4 µg/mL (≈ 1.03 µM) | 100 mg | 0.8 µg/mL (≈ 2.05 µM) | > 100 mg | 0.8 µg/mL (≈ 2.05 µM) | 0.2 µg/mL (≈ 0.514 µM) | 0.4 µg/mL (≈ 1.03 µM) |  | 0.1 µg/mL (≈ 0.257 µM) | 0.013 µg/mL (≈ 0.0334 µM) | 0.1 µg/mL (≈ 0.257 µM) | 0.013 µg/mL (≈ 0.0334 µM) | 0.2 µg/mL (≈ 0.514 µM) | 0.4 µg/mL (≈ 1.03 µM) | 0.05 µg/mL (≈ 0.128 µM) | 0.025 µg/mL (≈ 0.0642 µM) | 0.006 µg/mL (≈ 0.0154 µM) | 0.025 µg/mL (≈ 0.0642 µM) | 1.6 µg/mL (≈ 4.11 µM) | 
